The list is not random: actives were taken first. Their share in the collection is about 1.3%.
PfG6PD inh – PfG6PD (Plasmodium falciparum) enzyme inhibition; PfGluPho enzyme, NADPH resazurin-diaphorase fluorescence; inhibition, % at 20 µM; hit rate 0.78% among 350,000; AID 504690;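 active = inhibition reaching at least a set limit at 20 µM in the primary screen, cut at about 59% in these data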;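 also: 0% = DMSO wells with substrate and 100% = DMSO wells lacking glucose-6-phosphate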
G6PDH counter – counter-screen for G6PDH assay hits: L. mesenteroides G6PDH inhibition; inhibition, % at 5 µM; AID 1020; hit rate 0.12% among 200,000; Purified L. mesenteroides G6PDH, diaphorase/resazurin coupled fluorescence, 45 min; in the data active = inhibition above about 50%
HKDC1 inhibitor – blocks human hexokinase HKDC1 activity | Q2TB90 | hit rate 0.16% among 340,000 | inhibition, % at 20 µM | recombinant HKDC1, G6PDH/diaphorase resazurin coupled fluorescence;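 active = inhibition above about 35% when tested at 20 µM, limit read from the data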;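 also: plate controls were DMSO wells with enzyme for no effect and DMSO wells lacking enzyme for full effect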
Target sequence (Q2TB90 whole entry, looked up): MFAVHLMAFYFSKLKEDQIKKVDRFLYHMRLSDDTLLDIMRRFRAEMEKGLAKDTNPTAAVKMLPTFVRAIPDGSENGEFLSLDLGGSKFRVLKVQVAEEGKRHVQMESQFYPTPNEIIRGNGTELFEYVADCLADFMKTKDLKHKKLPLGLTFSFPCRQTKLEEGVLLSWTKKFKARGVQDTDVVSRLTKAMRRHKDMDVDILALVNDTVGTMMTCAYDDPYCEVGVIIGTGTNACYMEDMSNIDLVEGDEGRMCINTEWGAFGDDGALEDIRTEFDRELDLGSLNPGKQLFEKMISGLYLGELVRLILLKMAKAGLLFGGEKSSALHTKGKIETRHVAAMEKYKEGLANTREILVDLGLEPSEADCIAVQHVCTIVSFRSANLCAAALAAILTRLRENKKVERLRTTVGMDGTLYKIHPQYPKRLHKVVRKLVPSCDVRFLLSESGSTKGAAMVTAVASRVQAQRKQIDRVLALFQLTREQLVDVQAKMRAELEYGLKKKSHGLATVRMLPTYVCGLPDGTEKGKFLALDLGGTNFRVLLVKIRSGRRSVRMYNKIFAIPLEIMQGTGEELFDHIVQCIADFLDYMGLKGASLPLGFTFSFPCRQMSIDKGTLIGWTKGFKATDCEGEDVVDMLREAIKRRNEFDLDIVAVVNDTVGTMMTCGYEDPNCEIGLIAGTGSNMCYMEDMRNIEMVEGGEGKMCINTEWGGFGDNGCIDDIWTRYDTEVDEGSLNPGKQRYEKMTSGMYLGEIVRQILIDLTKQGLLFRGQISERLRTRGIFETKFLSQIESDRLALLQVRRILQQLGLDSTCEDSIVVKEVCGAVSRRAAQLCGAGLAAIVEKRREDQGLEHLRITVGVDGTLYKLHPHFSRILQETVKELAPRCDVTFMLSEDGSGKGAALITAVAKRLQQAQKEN
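Test system: HK5 enzyme. Quantity: 5 µg/mL HK5 final. Reagent: glucose and ATP substrates. Schedule: 90 min reaction incubation at room temperature, dark. Technique: resazurin-to-resorufin fluorescence via G6PDH and diaphorase coupling, 525/613 nm. Control set: DMSO wells with and without enzyme mix.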
Diaphorase act – activates diaphorase or chemically reduces, flagging diaphorase assay artifacts; Diaphorase/resazurin coupled assay, resorufin fluorescence, 16 min; stronger effect = higher value; 1 = vehicle wells, 0 = NADH-free wells; activation factor at 20 µM; hit rate 0.005% among 190,000;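 active = diaphorase activity raised at least twofold by the compound at 20 µM; inactive = activation factor below 2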
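Material: Clostridium kluyveri diaphorase, purified enzyme; Quantity: enzyme 0.07 U/mL final; Medium: HEPES pH 7.4 buffer with MgCl2 and Tween 20; Dosing: single compound dose of 20 µM, 1% DMSO final; Schedule: 16 min reaction at room temperature; Measured by: red resorufin fluorescence at 544/590 nm excitation/emission.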
Diaphorase inh – inhibits diaphorase or chemically oxidizes, flagging diaphorase assay artifacts | inhibition, % at 20 µM | hit rate 0.69% among 190,000 | AID 1217 | diaphorase resazurin-to-resorufin fluorescence, NADH, 16 min; bacterial (C. kluyveri) enzyme, not human;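 active = primary screen inhibition at 20 µM above a set limit, cut at about 50% in these data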;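 also: plate controls were DMSO with full reaction for no effect and wells lacking NADH for full effect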
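System: Diaphorase enzyme from Clostridium kluyveri | Amount: Enzyme working solution with 0.14 U/mL diaphorase | Benchmarks: No-NADH positive control and DMSO neutral control | Signal: Fluorescence of resorufin formed from resazurin, Ex 544/Em 590 nm | Schedule: 16-min room-temperature incubation before reading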
HKDC1 act conf2 – confirmation of human HKDC1 activators; shares compounds with HKDC1 inhibitor; recombinant HKDC1, G6PDH/diaphorase resazurin fluorescence; stronger effect = lower value; inhibition, % at 20 µM; hit rate 14% among 740; AID 504708;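 active = inhibition at or below a set negative limit, negative inhibition meaning the enzyme was activated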
PfGluPho conf – confirmation of Plasmodium falciparum G6PD inhibitors. inhibition, % at 20 µM. shares compounds with PfG6PD inh. AID 504753. hit rate 34% among 2,400. recombinant PfGluPho, NADPH-diaphorase-resazurin fluorescence;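 active = inhibition of at least 50% at 20 µM in any single replicate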;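 also: 0% = DMSO with substrate and 100% = DMSO lacking glucose-6-phosphate substrate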
Diaph ctr 10uM – counter-screen for P. falciparum G6PD inhibitors: diaphorase inhibitors, oxidizers | shares compounds with PfG6PD inh | diaphorase-coupled resazurin reduction, fluorescence, NADPH 10 uM | inhibition, % at 20 µM | hit rate 39% among 820;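 active = average inhibition reaching 50% or more with the compound at 20 µM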;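 also: resorufin red fluorescence formed as diaphorase reduces resazurin using NADPH; 0% = DMSO with enzyme and 100% = DMSO without enzyme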
Diaphorase 30uM – inhibits diaphorase or oxidizes, flagging false PfG6PD hits. Diaphorase/resazurin coupled assay, resorufin fluorescence, 30 uM NADPH. shares compounds with PfG6PD inh. inhibition, % at 20 µM. hit rate 29% among 820;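 active = inhibition averaging 50% or more, tested at 20 µM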;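 also: 0% = DMSO with enzyme and 100% = DMSO wells lacking diaphorase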
Numbers without * were called inactive; / = not tested or not shown.

SMILES	PfG6PD inh	G6PDH counter	HKDC1 inhibitor	Diaphorase act	Diaphorase inh	HKDC1 act conf2	PfGluPho conf	Diaph ctr 10uM	Diaphorase 30uM
COc1cc(CN2CCCC(C(=O)c3ccc4c5c(cccc35)CC4)C2)cc(OC)c1O (centres undefined)	73.6*	62.1*	33.7	0.5	46.4	25.7	78.9*	16.4	-0.1
CC1C(=O)N(Cc2cn(Cc3ccco3)nn2)CCS(=O)(=O)N1Cc1ccc(-c2ccccc2)cc1 (centres undefined)	19.9	/	/	/	/	/	/	/	/
CCCCN1C2CCCC1CC(NC(=O)C1CCCCC1)C2 (centres undefined)	-9.3	6.5	-2.7	0.8	15.7	/	/	/	/
Cc1ccc(C(=O)c2c(C)oc3c2C(=O)C(=O)c2ccccc2-3)cc1	106.7*	63.3*	48.4*	0.4	56.7*	46.2	92.0*	92.1*	97.9*
Cc1ccc(SC2=C(Sc3ccc(C)cc3)C(=O)c3ccccc3C2=O)cc1	90.1*	/	66.0*	/	/	69.0	62.2*	20.3	-1.2
COc1ccc(S(=O)(=O)/N=C2\C=C(Nc3ccc(O)cc3)C(=O)c3ccccc32)cc1	108.6*	/	41.5*	/	/	26.9	52.3*	40.1	48.1
Cc1ccccc1NC1=C/C(=N\S(=O)(=O)c2ccc(C(=O)O)cc2)c2ccccc2C1=O	78.5*	/	70.2*	/	/	71.3	61.4*	59.4*	51.5*
Cc1nc(COC(=O)c2cc(O)c3ccccc3c2O)cs1	91.8*	38.0	60.5*	0.7	34.1	39.5	54.9*	-11.1	-2.6
COc1cc2[nH]c(C(=O)N(C)C3CCS(=O)(=O)C3)cc2c(OC)c1OC (centres undefined)	-2.3	/	-3.5	/	/	/	/	/	/
CCCN1Cc2cccc(C(=O)NC3CCCC3)c2C1=O	-0.6	-15.5	0.1	0.9	7.5	/	/	/	/
COc1ccc(C(=O)NCCc2c[nH]c3ccccc23)cc1S(=O)(=O)N1CCCCC1C (centres undefined)	5.9	/	-0.8	/	/	/	/	/	/
Cc1[nH]c(=S)c(C#N)c(C)c1Cc1ccccc1	51.4	/	4.5	/	/	/	/	/	/
Cc1ccc(NC(=O)CCC(=O)N/N=C/c2ccccc2O)cc1	-20.8	/	-6.5	/	/	/	/	/	/
C=CCN1C=C2C(=O)C(C)(OC(=O)CCC(=O)OC)C(=O)C(Br)=C2C=C1c1ccc(OC)cc1 (centres undefined)	85.6*	/	35.6*	/	/	57.5	54.9*	40.2	36.3
O=C1C=CC(=O)C(C2=C3C(=O)N(CCc4ccccc4)CC(=O)N3CCC2)=C1	110.0*	11.8	63.1*	0.7	27.0	70.9	114.0*	98.8*	82.2*
CN(C)c1ccc(C=c2c3cc(O)ccc3n3c2cc(-c2ccccc2)[n+]3C)cc1	82.5*	/	55.5*	/	/	30.3	88.7*	35.0	31.5
C/C(CC(=O)Nc1cccnc1)=N\NC(=O)C(=O)Nc1cccc(C)c1	-8.8	-1.2	-12.6	0.9	13.8	/	/	/	/
CCOc1ccc(N)c(SSc2cc(OCC)ccc2N)c1	68.0*	/	-41.9	/	/	-26.5	45.0	/	/
O=C1C=C(NCc2ccccc2)c2ccccc2C1=O	117.6*	53.2*	79.8*	1.1	-14.9	56.0	29.1	/	/
Cn1c2ccccc2c2ccc3c(c21)C(=O)C=CC3=O	80.8*	/	37.5*	/	/	0.3	53.3*	-39.8	-6.8
COC(=O)c1ccc(CCc2cc(O)ccc2O)cc1	59.0	/	26.5	/	/	/	9.5	/	/
Clc1ccccc1Nc1ncnc2c1nnn2Cc1ccccc1	2.6	-3.7	-2.7	0.9	12.5	/	/	/	/
CC(=O)Nc1ccc(NC(=O)C(C)OC(=O)c2ccccc2NS(=O)(=O)c2cccs2)cc1 (centres undefined)	51.8	/	-1.0	/	/	/	/	/	/
COCCN1C=C2C(=O)C(C)(OC(=O)CCC(=O)OC)C(=O)C(Br)=C2C=C1c1ccc(OC)cc1 (centres undefined)	93.7*	/	38.5*	/	/	-4.3	43.7	/	/
CCOC(=O)c1sc(NC(=O)CSc2nnc(Cc3ccccc3)o2)c(C#N)c1C	88.1*	-25.3	-40.4	0.9	9.3	-29.9	59.6*	-24.1	-17.6
SMILES	PfG6PD inh	G6PDH counter	HKDC1 inhibitor	Diaphorase act	Diaphorase inh	HKDC1 act conf2	PfGluPho conf	Diaph ctr 10uM	Diaphorase 30uM
CC(C)c1nc2oc3c(NCC4CCCO4)ncnc3c2c2c1COC(C)(C)C2 (centres undefined)	65.6*	1.0	40.0*	0.1	90.3*	62.8	37.4	/	/
Oc1c(Cl)cc(Cl)c2cccnc12	1.4	29.6	-4.2	0.6	44.3	/	/	/	/
COC(=O)CCC(=O)OC1(C)C(=O)C2=CN(c3ccc(OC)cc3)C(c3ccc(OC)cc3)=CC2=C(Br)C1=O (centres undefined)	71.1*	/	35.0	/	/	8.0	47.8*	31.5	24.2
COc1ccc(S(=O)(=O)N2CCCOC2CNC(=O)C(=O)NC2CCCC2)cc1 (centres undefined)	-4.3	/	-3.0	/	/	/	/	/	/
CCC(=O)Nc1ccc2nc3c(=O)[nH]c(=S)[nH]c3nc2c1	3.4	/	17.6	/	/	/	/	/	/
C[n+]1c(-c2ccccc2)cc2c(=Cc3ccc([N+](=O)[O-])cc3)c3ccccc3n21	76.3*	/	36.3*	/	/	6.0	49.9*	-15.7	-4.9
Cc1ccc(C(=O)c2coc3c2C(=O)C(=O)c2ccccc2-3)cc1	110.0*	58.5*	57.1*	0.4	58.2*	28.6	109.8*	93.3*	100.5*
O=C(COC(=O)CNS(=O)(=O)c1ccc(F)c(F)c1F)NCCc1ccccc1	-7.3	/	-7.3	/	/	/	/	/	/
Cc1ccc(S(=O)(=O)N(CCCc2c(C)nc[nH]c2=O)c2ccccc2)cc1	-0.8	/	-7.8	/	/	/	/	/	/
Cc1ccccc1-c1ccc(C(=O)NCc2ccccc2)o1	3.3	4.1	-2.2	0.9	12.7	/	/	/	/
CC(=O)Nc1ccc(NC2=C/C(=N/S(=O)(=O)c3cccs3)c3ccccc3C2=O)cc1	87.5*	43.6	44.2*	0.9	7.6	51.9	73.2*	72.5*	75.6*
COc1ccc(OC)c(-n2c(-c3cc(-c4ccc(F)cc4)n[nH]3)n[nH]c2=S)c1	39.7	-5.5	-3.0	0.7	28.2	/	/	/	/
C=CCS/C(=N\n1cnc2ccccc2c1=O)N1CCCCC1	-13.8	-1.2	1.5	0.9	13.1	/	/	/	/
Cc1oc2c(c1C(=O)c1ccc(Cl)cc1)C(=O)C(=O)c1ccccc1-2	116.7*	60.1*	54.6*	0.4	59.8*	46.1	88.3*	83.3*	77.5*

Assay outcomes as filed in PubChem BioAssay.
